The test system of series [1] is Rattus norvegicus. As to the kind of experiment: Neurotoxicity in rat at 30 mg/kg, po after 2 hrs by rotarod test. The format is toxicity, organism-based. The settings on record: in vivo.
Series [2] has as its system Rattus norvegicus. As to the kind of experiment: Neurotoxicity in rat at 30 mg/kg, ip after 4 hrs by rotarod test. The format is toxicity, organism-based. The conditions noted are these: in vivo.
Series [3] concerns Rattus norvegicus. As to the kind of experiment: Neurotoxicity in rat at 30 mg/kg, ip after […] by rotarod test. The format is toxicity, organism-based. The conditions noted are these: in vivo.
Series [4] relates to Mus musculus. As to the kind of experiment: Neurotoxicity in mouse at 30 mg/kg, ip after 0.5 hrs by rotarod test. The format is toxicity, organism-based. The conditions noted are these: in vivo. Put shortly:
(§1)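 Mice were dosed ip with compound suspended in 0.5% methylcellulose. Rotarod: a 1 in. knurled rod turning at 6 rpm. Neurotoxicity was scored as failure to stay on the rod for at least 1 min in each of three trials. Results are given as the number of animals affected out of the number tested.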

The test system of series [5] is Mus musculus. As to the kind of experiment: Neurotoxicity in mouse at 100 mg/kg, ip after 0.5 hrs by rotarod test. The format is toxicity, organism-based. The settings on record: in vivo. Put shortly: as §1
For series [6], the system named is Mus musculus. As to the kind of experiment: Neurotoxicity in mouse at 300 mg/kg, ip after 0.5 hrs by rotarod test. The format is toxicity, organism-based. The settings on record: in vivo. A digest of the protocol: as §1
Series [7] deals with Rattus norvegicus. As to the kind of experiment: Neurotoxicity in rat at 30 mg/kg, po after […] by rotarod test. The format is toxicity, organism-based. The conditions noted are these: in vivo.
Series [8] concerns Rattus norvegicus. As to the kind of experiment: Neurotoxicity in rat at 30 mg/kg, po after 1 hr by rotarod test. The format is toxicity, organism-based. The settings on record: in vivo.
Series [9] relates to Rattus norvegicus. As to the kind of experiment: Neurotoxicity in rat at 30 mg/kg, ip after 0.5 hrs by rotarod test. The format is toxicity, organism-based. The settings on record: in vivo.
Series [10] has as its system Rattus norvegicus. As to the kind of experiment: Neurotoxicity in rat at 30 mg/kg, po after 4 hrs by rotarod test. The format is toxicity, organism-based. The settings on record: in vivo.
Series [11] concerns Rattus norvegicus. As to the kind of experiment: Neurotoxicity in rat at 30 mg/kg, ip after 2 hrs by rotarod test. The format is toxicity, organism-based. The settings on record: in vivo.
Series [12] relates to Mus musculus. As to the kind of experiment: Neurotoxicity in mouse at 30 mg/kg, ip after 2 hrs by rotarod test. The format is toxicity, organism-based. The settings on record: in vivo.
Series [13] relates to Rattus norvegicus. As to the kind of experiment: Neurotoxicity in rat at 30 mg/kg, po after 0.5 hrs by rotarod test. The format is toxicity, organism-based. The conditions noted are these: in vivo.
The subject of series [14] is Rattus norvegicus. As to the kind of experiment: Neurotoxicity in rat at 30 mg/kg, ip after 1 hr by rotarod test. The format is toxicity, organism-based. The settings on record: in vivo.
Series [15] has as its system Mus musculus. As to the kind of experiment: Neurotoxicity in mouse at 30 mg/kg, ip after 4 hrs by rotarod test. The format is toxicity, organism-based. The conditions noted are these: in vivo. Put shortly:
as §1

For series [16], the system named is Rattus norvegicus. As to the kind of experiment: Anticonvulsant activity in rat assessed as protection against maximal electric shock-induced seizures at 30 mg/kg, po measured after 4 hrs. The format is functional, organism-based. A digest of the protocol:
(§2)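 Rats dosed ip or orally as 0.5% methylcellulose suspension; maximal electroshock at listed time. Protection = abolition of hindlimb tonic extension; 4 rats per group, scored protected/tested.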

Series [17] has as its system Rattus norvegicus. As to the kind of experiment: Anticonvulsant activity in rat assessed as protection against maximal electric shock-induced seizures at 30 mg/kg, po measured after 1 hr. The format is functional, organism-based. Put shortly:
as §2

Series [18] has as its system Mus musculus. As to the kind of experiment: Neurotoxicity in mouse at 100 mg/kg, ip after 2 hrs by rotarod test. The format is toxicity, organism-based. The conditions noted are these: in vivo. A digest of the protocol: as §1
The subject of series [19] is Mus musculus. As to the kind of experiment: Neurotoxicity in mouse at 100 mg/kg, ip after 4 hrs by rotarod test. The format is toxicity, organism-based. The conditions noted are these: in vivo. A digest of the protocol: as §1
Series [20] concerns Mus musculus. As to the kind of experiment: Neurotoxicity in mouse at 100 mg/kg, ip after 1 hr by rotarod test. The format is toxicity, organism-based. The conditions noted are these: in vivo. A digest of the protocol:
as §1

In series [21] the test system is Rattus norvegicus. As to the kind of experiment: Anticonvulsant activity in rat assessed as protection against maximal electric shock-induced seizures at 30 mg/kg, ip measured after 1 hr. The format is functional, organism-based. A digest of the protocol:
as §2

Series [22] has as its system Rattus norvegicus. As to the kind of experiment: Anticonvulsant activity in rat assessed as protection against maximal electric shock-induced seizures at 30 mg/kg, po measured after 0.5 hrs. The format is functional, organism-based. A digest of the protocol: as §2
The test system of series [23] is Mus musculus. As to the kind of experiment: Anticonvulsant activity in mouse assessed as protection against 6 Hz psychomotor seizure at 100 mg/kg, ip after 4 hrs. The format is functional, organism-based. Put shortly: (§3)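 Suspension in 0.5% methylcellulose given ip to mice; corneal stimulation with 0.2 ms monopolar rectangular pulses at 6 Hz for 3 s from a constant current device, mice restrained then released to observation cage. Protected if normal exploratory behaviour resumed within 10 s of stimulation. Scored as protected/tested, 4 mice per group.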

Series [24] concerns Rattus norvegicus. As to the kind of experiment: Anticonvulsant activity in rat assessed as protection against maximal electric shock-induced seizures at 30 mg/kg, ip measured after 4 hrs. The format is functional, organism-based. A digest of the protocol:
as §2

The test system of series [25] is Mus musculus. As to the kind of experiment: Anticonvulsant activity in mouse assessed as protection against maximal electric shock-induced seizures at 100 mg/kg, ip measured after 0.5 hrs. The format is functional, organism-based. Put shortly: (§4)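 Mice dosed ip with suspension in 0.5% methylcellulose; maximal electroshock applied at the listed time after dosing. Protection = abolition of hindlimb tonic extension component of seizure; reported as animals protected/animals tested.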

Series [26] relates to Mus musculus. As to the kind of experiment: Anticonvulsant activity in mouse assessed as protection against maximal electric shock-induced seizures at 100 mg/kg, ip measured after 1 hr. The format is functional, organism-based. A digest of the protocol: as §4
For series [27], the system named is Mus musculus. As to the kind of experiment: Anticonvulsant activity in mouse assessed as protection against maximal electric shock-induced seizures at 30 mg/kg, ip measured after 4 hrs. The format is functional, organism-based. A digest of the protocol:
as §4

Series [28] concerns Mus musculus. As to the kind of experiment: Neurotoxicity in mouse at 30 mg/kg, ip after 1 hr by rotarod test. The format is toxicity, organism-based. The conditions noted are these: in vivo.
Series [29] relates to Mus musculus. As to the kind of experiment: Anticonvulsant activity in mouse assessed as protection against maximal electric shock-induced seizures at 30 mg/kg, ip measured after 1 hr. The format is functional, organism-based. A digest of the protocol:
as §4

The subject of series [30] is Rattus norvegicus. As to the kind of experiment: Anticonvulsant activity in rat assessed as protection against maximal electric shock-induced seizures at 30 mg/kg, po measured after […]. The format is functional, organism-based.
For series [31], the system named is Rattus norvegicus. As to the kind of experiment: Anticonvulsant activity in rat assessed as protection against maximal electric shock-induced seizures at 30 mg/kg, po measured after 2 hrs. The format is functional, organism-based. A digest of the protocol:
as §2

The test system of series [32] is Mus musculus. As to the kind of experiment: Anticonvulsant activity in mouse assessed as protection against maximal electric shock-induced seizures at 100 mg/kg, ip measured after […]. The format is functional, organism-based.
Series [33] has as its system Mus musculus. As to the kind of experiment: Anticonvulsant activity in mouse assessed as protection against maximal electric shock-induced seizures at 100 mg/kg, ip measured after 4 hrs. The format is functional, organism-based. Put shortly: as §4
Series [34] concerns Mus musculus. As to the kind of experiment: Anticonvulsant activity in mouse assessed as protection against 6 Hz psychomotor seizure at 100 mg/kg, ip after 2 hrs. The format is functional, organism-based. A digest of the protocol:
as §3

For series [35], the system named is Mus musculus. As to the kind of experiment: Neurotoxicity in mouse at 30 mg/kg, ip after […] by rotarod test. The format is toxicity, organism-based. The conditions noted are these: in vivo.

The source made the active and inactive calls. No cut-off for these calls is given here.

In the case of `Cc1cccc(C)c1OCCOCCN[C@@H](C)CO.Cl`, the Activity result is “Non-toxic” in the series on Rattus norvegicus [1]; “Non-toxic” in the series on Rattus norvegicus [2]; “Non-toxic” in the series on Rattus norvegicus [3]; “Non-toxic” with Mus musculus [4]; “Non-toxic” with Mus musculus [5]; “Toxic” in the series with Mus musculus [6]. Also, the Activity result in the series on Rattus norvegicus [7], in the series with Rattus norvegicus [8], with Rattus norvegicus [9], in the series with Rattus norvegicus [10], in the series with Rattus norvegicus [11] and in the series with Mus musculus [12] was “Non-toxic” each time. The Activity result in the series with Rattus norvegicus [13], in the series on Rattus norvegicus [14] and in the series with Mus musculus [15] was “Non-toxic” in each case.

Turning to `Cc1cccc(OCCCN2CCCC(O)C2)c1C` (configuration not stated), the outcome in the series on Rattus norvegicus [16], in the series with Rattus norvegicus [17], in the series with Rattus norvegicus [21], in the series on Rattus norvegicus [22], in the series on Mus musculus [23] and in the series with Rattus norvegicus [24] was inactive. Further, the outcome with Mus musculus [27], in the series with Mus musculus [29], in the series on Rattus norvegicus [30], in the series on Rattus norvegicus [31], in the series on Mus musculus [33] and in the series on Mus musculus [34] was inactive. In addition, the Activity result in the series with Rattus norvegicus [1], in the series on Mus musculus [18], with Mus musculus [19], in the series on Rattus norvegicus [2], in the series with Rattus norvegicus [3] and in the series on Mus musculus [20] was “Non-toxic” throughout. Also, the Activity result in the series with Mus musculus [4], in the series with Mus musculus [28], in the series on Rattus norvegicus [7], in the series with Rattus norvegicus [8], in the series with Rattus norvegicus [9] and in the series on Rattus norvegicus [10] was “Non-toxic” throughout. In addition, the Activity result in the series on Rattus norvegicus [11], with Mus musculus [35], in the series on Rattus norvegicus [13], in the series on Rattus norvegicus [14] and in the series on Mus musculus [15] was “Non-toxic” each time. The result with Mus musculus [25], in the series on Mus musculus [26] and with Mus musculus [32] was Active.
